Assay results published in ChEMBL document CHEMBL1759994, “The discovery and synthesis of potent zwitterionic inhibitors of renin” (Bioorg Med Chem Lett, 2011).

How the values were obtained:
CYP3A4 = CYP3A4 (Homo sapiens, UniProt P08684); assay: Ratio of IC50 for human CYP3A4 in absence of NADPH to IC50 for human CYP3A4 preincubated for 30 mins in presence of NADPH; conditions: read-out: Ratio IC50
Cytochrome P450 3A4 [1] = molecular target: T1, Cytochrome P450 3A4 (Homo sapiens, UniProt P08684); assay: Inhibition of human CYP3A4 in human liver microsomes assessed as formation of 6beta-hydroxy-testosterone using testosterone as substrate by high throughput mass spectrometry preincubated for 30 mins in presence of NADPH; type: ADME, Microsome
T1 sequence (P08684 whole entry): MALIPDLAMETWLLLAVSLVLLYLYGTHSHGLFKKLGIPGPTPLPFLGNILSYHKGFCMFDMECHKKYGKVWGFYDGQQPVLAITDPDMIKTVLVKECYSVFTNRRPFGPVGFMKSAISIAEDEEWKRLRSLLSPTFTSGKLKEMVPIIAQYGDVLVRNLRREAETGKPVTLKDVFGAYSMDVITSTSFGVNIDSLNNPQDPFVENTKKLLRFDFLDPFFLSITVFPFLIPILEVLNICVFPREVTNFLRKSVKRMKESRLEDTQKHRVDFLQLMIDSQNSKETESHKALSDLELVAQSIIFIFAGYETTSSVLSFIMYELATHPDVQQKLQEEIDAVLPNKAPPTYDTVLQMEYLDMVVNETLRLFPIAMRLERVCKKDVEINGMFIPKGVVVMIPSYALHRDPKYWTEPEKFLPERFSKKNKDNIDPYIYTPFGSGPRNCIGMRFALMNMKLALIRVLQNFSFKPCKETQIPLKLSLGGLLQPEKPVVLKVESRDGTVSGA

Renin [2] = molecular target: T2, Renin (Homo sapiens, UniProt P00797); assay: Inhibition of human recombinant renin in human citreated-plasma
T2 sequence (P00797 whole entry): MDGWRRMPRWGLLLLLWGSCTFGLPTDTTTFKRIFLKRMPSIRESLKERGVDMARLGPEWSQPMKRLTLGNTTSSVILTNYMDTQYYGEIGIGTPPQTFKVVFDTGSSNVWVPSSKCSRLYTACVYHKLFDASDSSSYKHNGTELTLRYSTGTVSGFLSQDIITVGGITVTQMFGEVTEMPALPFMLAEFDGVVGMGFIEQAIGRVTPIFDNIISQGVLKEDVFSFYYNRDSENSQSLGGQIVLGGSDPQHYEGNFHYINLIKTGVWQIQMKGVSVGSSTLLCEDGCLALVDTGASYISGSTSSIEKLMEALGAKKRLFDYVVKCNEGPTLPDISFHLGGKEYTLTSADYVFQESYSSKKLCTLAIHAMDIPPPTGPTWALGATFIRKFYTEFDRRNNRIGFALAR

Renin [3] = molecular target: T2, Renin; assay: Inhibition of human recombinant renin in PBS buffer using tetradecapeptide at pH 7.4
Cytochrome P450 3A4 [4] = molecular target: T1, Cytochrome P450 3A4; assay: Inhibition of human CYP3A4 in human liver microsomes assessed as formation of 6beta-hydroxy-testosterone using testosterone as substrate by high throughput mass spectrometry in absence of NADPH; type: ADME, Microsome
[5] = molecular target: Voltage-gated inwardly rectifying potassium channel KCNH2 (Homo sapiens, UniProt Q12809); assay: Binding affinity to human ERG
Chain of Voltage-gated inwardly rectifying potassium channel KCNH2 (Q12809 whole entry): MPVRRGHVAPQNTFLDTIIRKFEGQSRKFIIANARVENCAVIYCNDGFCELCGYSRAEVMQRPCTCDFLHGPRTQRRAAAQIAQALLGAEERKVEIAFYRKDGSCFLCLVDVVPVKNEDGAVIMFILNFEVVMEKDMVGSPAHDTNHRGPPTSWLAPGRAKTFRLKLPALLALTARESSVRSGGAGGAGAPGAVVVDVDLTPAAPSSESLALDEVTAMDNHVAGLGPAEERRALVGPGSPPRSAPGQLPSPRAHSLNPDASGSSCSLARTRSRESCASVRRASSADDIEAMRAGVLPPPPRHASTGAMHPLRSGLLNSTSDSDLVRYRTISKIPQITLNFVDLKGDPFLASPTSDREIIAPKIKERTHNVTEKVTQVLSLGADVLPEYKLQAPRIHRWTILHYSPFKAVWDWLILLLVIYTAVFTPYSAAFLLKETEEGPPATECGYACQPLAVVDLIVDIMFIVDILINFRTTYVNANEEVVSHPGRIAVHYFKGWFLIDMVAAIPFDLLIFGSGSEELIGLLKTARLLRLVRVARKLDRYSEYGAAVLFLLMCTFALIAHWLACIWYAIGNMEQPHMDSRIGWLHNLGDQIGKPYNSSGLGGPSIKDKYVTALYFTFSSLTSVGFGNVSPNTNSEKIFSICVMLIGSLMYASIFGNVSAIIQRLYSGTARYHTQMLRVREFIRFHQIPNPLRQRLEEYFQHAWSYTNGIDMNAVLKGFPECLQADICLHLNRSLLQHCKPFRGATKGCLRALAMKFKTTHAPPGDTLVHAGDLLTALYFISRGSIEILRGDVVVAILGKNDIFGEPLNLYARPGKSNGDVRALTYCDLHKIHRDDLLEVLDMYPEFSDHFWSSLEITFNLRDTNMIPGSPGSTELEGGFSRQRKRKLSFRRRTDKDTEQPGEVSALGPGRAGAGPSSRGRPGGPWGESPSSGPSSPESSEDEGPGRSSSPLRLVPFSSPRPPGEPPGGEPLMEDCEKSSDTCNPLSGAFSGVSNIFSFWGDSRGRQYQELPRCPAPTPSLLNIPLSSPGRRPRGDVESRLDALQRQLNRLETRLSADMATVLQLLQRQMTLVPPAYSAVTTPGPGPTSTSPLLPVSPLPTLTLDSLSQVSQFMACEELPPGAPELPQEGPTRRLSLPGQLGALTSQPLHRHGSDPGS

[6] = Oral bioavailability in Sprague-Dawley rat at 30 mg/kg in 60% PEG 200; type: ADME, organism-based; conditions: in vivo
[7] = Oral bioavailability in Sprague-Dawley rat at 30 mg/kg in 60% PEG 200 at PH 2.5; type: ADME, organism-based; conditions: in vivo
[8] = AUC (0 to 24 hrs) in Sprague-Dawley rat at 30 mg/kg, po as 0.5% methocel suspension; type: ADME, organism-based; design: time < 24 hr, dose 30 mg/kg, route oral; conditions: plasma
[9] = Oral bioavailability in Sprague-Dawley rat at 30 mg/kg in Na salt in 0.5% methocel; type: ADME, organism-based; conditions: in vivo
[10] = Bioavailability in Sprague-Dawley rat at 20 mg/kg, intra-duodenum in 5% dextrose; type: ADME, organism-based; conditions: in vivo
Summary of the method: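 Rats were dosed directly into the duodenum at 20 mg/kg in 5% dextrose, 1 mL/kg. Bioavailability was calculated for the parent carboxylic acid.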

[11] = Clearance in Sprague-Dawley rat at 30 mg/kg, po in 0.5% methocel and 3 to 5 mg/kg, iv in 60% PEG 200; conditions: in vivo
[12] = AUC (0 to 24 hrs) in Sprague-Dawley rat at 30 mg/kg, po in 60% PEG 200 at PH 2.5; type: ADME, organism-based; design: time < 24 hr, dose 30 mg/kg, route oral; conditions: plasma
[13] = AUC (0 to 24 hrs) in Sprague-Dawley rat at 30 mg/kg, po in Ca salt in 0.5% methocel; type: ADME, organism-based; design: time < 24 hr, dose 30 mg/kg, route oral; conditions: plasma
[14] = AUC (0 to 24 hrs) in Sprague-Dawley rat at 30 mg/kg, po in lyposin 2; type: ADME, organism-based; design: time < 24 hr, dose 30 mg/kg, route oral; conditions: plasma
[15] = Oral bioavailability in Sprague-Dawley rat at 30 mg/kg in Ca salt in 0.5% methocel; type: ADME, organism-based; conditions: in vivo
[16] = Oral bioavailability in Sprague-Dawley rat at 30 mg/kg as 0.5% methocel suspension; type: ADME, organism-based; conditions: in vivo
[17] = AUC (0 to 24 hrs) in Sprague-Dawley rat at 30 mg/kg, po in peanut oil; type: ADME, organism-based; design: time < 24 hr, dose 30 mg/kg, route oral; conditions: plasma
[18] = AUC (0 to 24 hrs) in Sprague-Dawley rat at 30 mg/kg, po in Na salt in 0.5% methocel; type: ADME, organism-based; design: time < 24 hr, dose 30 mg/kg, route oral; conditions: plasma
[19] = Oral bioavailability in Sprague-Dawley rat at 30 mg/kg in lyposin 2; type: ADME, organism-based; conditions: in vivo
[20] = AUC (0 to 24 hrs) in Sprague-Dawley rat at 30 mg/kg, po in 60% PEG 200; type: ADME, organism-based; design: time < 24 hr, dose 30 mg/kg, route oral; conditions: plasma
[21] = Oral bioavailability in Sprague-Dawley rat at 30 mg/kg in peanut oil; type: ADME, organism-based; conditions: in vivo
Liver [22] = assay: Metabolic stability in Sprague-Dawley rat liver S9 fraction assessed as conversion to (1R,2R)-2-((3-(((3R,4S)-N-cyclopropyl-4-(4-(2-(2,6-dichloro-4-methylphenoxy)ethoxy)phenyl)piperidine-3-carboxamido)methyl)-5-(3-methoxypropyl)phenoxy)methyl)cyclopropanecarboxylic acid after 20 mins; type: ADME, subcellular; conditions: s9, 20 min
Summary of the method: (§1)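 Prodrugs were incubated for 20 min in rat or human whole blood, or in rat or human liver S9 fraction (n = 2). The read-out was % conversion to the parent carboxylic acid.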

Blood [23] = assay: Metabolic stability in human whole blood assessed as conversion to (1R,2R)-2-((3-(((3R,4S)-N-cyclopropyl-4-(4-(2-(2,6-dichloro-4-methylphenoxy)ethoxy)phenyl)piperidine-3-carboxamido)methyl)-5-(3-methoxypropyl)phenoxy)methyl)cyclopropanecarboxylic acid after 20 mins; type: ADME, tissue-based; summary of the method: as §1
Blood [24] = assay: Metabolic stability in Sprague-Dawley rat whole blood assessed as conversion to (1R,2R)-2-((3-(((3R,4S)-N-cyclopropyl-4-(4-(2-(2,6-dichloro-4-methylphenoxy)ethoxy)phenyl)piperidine-3-carboxamido)methyl)-5-(3-methoxypropyl)phenoxy)methyl)cyclopropanecarboxylic acid after 20 mins; type: ADME, tissue-based; summary of the method: as §1
Liver [25] = assay: Metabolic stability in human liver S9 fraction assessed as conversion to (1R,2R)-2-((3-(((3R,4S)-N-cyclopropyl-4-(4-(2-(2,6-dichloro-4-methylphenoxy)ethoxy)phenyl)piperidine-3-carboxamido)methyl)-5-(3-methoxypropyl)phenoxy)methyl)cyclopropanecarboxylic acid after 20 mins; type: ADME, subcellular; conditions: s9, 20 min; summary of the method: as §1

Chain of CYP3A4 (P08684 whole entry): as the sequence (P08684 whole entry) above

`COCCCc1cc(CN(C(=O)[C@H]2CNCC[C@@H]2c2ccc(OCCOc3c(Cl)cc(C)cc3Cl)cc2)C2CC2)cc(OCC2(CC#N)CC2)c1` gave an IC50 shift (CYP3A4) of 14.1, an IC50 (Cytochrome P450 3A4 [1]) of 1400 nM and an IC50 (Renin [2]) of 10.9 nM. The IC50 (Renin [3]) was 0.028 nM, the IC50 (Cytochrome P450 3A4 [4]) was 19600 nM and the Ki [5] was 60 nM.
`COCCCc1cc(CN(C(=O)[C@H]2CNCC[C@@H]2c2ccc(OCCOc3c(Cl)cc(C)cc3Cl)cc2)C2CC2)cc(OCCOC)c1` showed an IC50 (Cytochrome P450 3A4 [1]) of 2400 nM, an IC50 (Cytochrome P450 3A4 [4]) of 21600 nM and a Ki [5] of 80 nM.
Molecule `COCCCc1cc(CN(C(=O)[C@H]2CNCC[C@@H]2c2ccc(OCCOc3c(Cl)cc(C)cc3Cl)cc2)C2CC2)cc(OCCN(C)C)c1` has an IC50 (Cytochrome P450 3A4 [1]) of 1400 nM, an IC50 (Cytochrome P450 3A4 [4]) of 22700 nM and a Ki [5] of 180 nM.
In the case of `COCCCc1cc(CN(C(=O)[C@H]2CNCC[C@@H]2c2ccc(OCCOc3c(Cl)cc(C)cc3Cl)cc2)C2CC2)cc(OCCCNS(C)(=O)=O)c1`, the IC50 (Renin [2]) is reported as 2.9 nM, the IC50 (Renin [3]) is reported as 0.028 nM and the Ki [5] is reported as 80 nM.
`CCNC(=O)NCCCOc1cc(CCCOC)cc(CN(C(=O)[C@H]2CNCC[C@@H]2c2ccc(OCCOc3c(Cl)cc(C)cc3Cl)cc2)C2CC2)c1` gave an IC50 shift (CYP3A4) of 2.6, an IC50 (Cytochrome P450 3A4 [1]) of 2400 nM and an IC50 (Renin [2]) of 3.3 nM. It also gave an IC50 (Renin [3]) of 0.022 nM, an IC50 (Cytochrome P450 3A4 [4]) of 6300 nM and a Ki [5] of 150 nM.
In the case of `COCCCc1cc(CN(C(=O)[C@H]2CNCC[C@@H]2c2ccc(OCCOc3c(Cl)cc(C)cc3Cl)cc2)C2CC2)cc(OCC(C)(C)O)c1`, the IC50 (Cytochrome P450 3A4 [1]) is reported as 5600 nM, the IC50 (Cytochrome P450 3A4 [4]) is reported as over 50000 nM and the Ki [5] is reported as 130 nM.
`COCCCc1cc(CN(C(=O)[C@H]2CNCC[C@@H]2c2ccc(OCCOc3c(Cl)cc(C)cc3Cl)cc2)C2CC2)cc(OC[C@H]2C[C@@H]2C(=O)O)c1` gave a bioavailability [6] of 4%, a bioavailability [7] of 1% and an IC50 (Cytochrome P450 3A4 [1]) of over 50000 nM. For the same molecule, the AUC(0-t) at 24 h [8] was 0.1 µM·h, the bioavailability [9] was 1% and the bioavailability [10] was 0%. For the same molecule, the clearance [11] was 60 mL/min/kg, the AUC(0-t) at 24 h [12] was 0.1 µM·h and the AUC(0-t) at 24 h [13] was 0.3 µM·h. For the same molecule, the IC50 (Renin [2]) was 1.1 nM, the AUC(0-t) at 24 h [14] was 0.03 µM·h and the bioavailability [15] was 0%. It also gave a bioavailability [16] of 1%, an AUC(0-t) at 24 h [17] of 0.1 µM·h and an IC50 (Renin [3]) of 0.027 nM. It also gave an AUC(0-t) at 24 h [18] of 0.1 µM·h, an IC50 (Cytochrome P450 3A4 [4]) of over 50000 nM and a bioavailability [19] of 0%. For the same molecule, the AUC(0-t) at 24 h [20] was 0.5 µM·h, the bioavailability [21] was 1% and the Ki [5] was 1070 nM.
With `COCCCc1cc(CN(C(=O)[C@H]2CNCC[C@@H]2c2ccc(OCCOc3c(Cl)cc(C)cc3Cl)cc2)C2CC2)cc(OC[C@H]2C[C@@H]2C(=O)OCC(=O)N(C)C)c1` the AUC(0-t) at 24 h [8] was 3.5 µM·h, the Activity (Liver [22]) was 66% and the Activity (Blood [23]) was 1%. It also gave an Activity (Blood [24]) of 100% and a Ki [5] of 200 nM.
Molecule `CCOC(=O)OC(C)OC(=O)[C@H]1C[C@@H]1COc1cc(CCCOC)cc(CN(C(=O)[C@H]2CNCC[C@@H]2c2ccc(OCCOc3c(Cl)cc(C)cc3Cl)cc2)C2CC2)c1` (stereo not given in full) has an Activity (Liver [25]) of 90%, an Activity (Liver [22]) of 81% and an Activity (Blood [23]) of 38%. It also gave an Activity (Blood [24]) of 100%.
Work on `COCCCc1cc(CN(C(=O)[C@H]2CNCC[C@@H]2c2ccc(OCCOc3c(Cl)cc(C)cc3Cl)cc2)C2CC2)cc(OC[C@H]2C[C@@H]2C(=O)OCOC(=O)C(C)(C)C)c1` yielded an AUC(0-t) at 24 h [8] of 0.2 µM·h, an Activity (Liver [25]) of 95% and an Activity (Liver [22]) of 83%. It also gave an Activity (Blood [23]) of 56%, an Activity (Blood [24]) of 100% and a Ki [5] of 40 nM.
